Activity calls are given as the source filed them. The rule behind the calls is not given here.
Tested on: Plasmodium falciparum
Assay: Antimalarial activity against chloroquine-resistant Plasmodium falciparum W2
Type: functional, organism-based

| SMILES | IC50 |
| --- | --- |
| CC(C)=C1C(=O)C[C@@]2(C)C[C@H]3O[C@]3(C)CC[C@@H]3O[C@@]3(C)CC[C@H]12 | 37.7 µM |
| C/C1=C\C[C@]2(C)C(=O)C=C(C(C)C)[C@H]2CC[C@]2(C)O[C@H]2CC1 | 43 µM |
| CC(C)=C1C(=O)C[C@@]2(C)C/C=C(\C)CC/C=C(\C)CC[C@H]12 [DOLABELLANE] | 45.5 µM |
| C=C1CC/C=C(\C)CC[C@@H]2C(=C(C)C)C(=O)C[C@@]2(C)C[C@@H]1OC(C)=O (relative stereo) | 20.3 µM |
| CC(C)=C1C(=O)C[C@@]2(C)C/C=C(\C)CC[C@@H]3O[C@@]3(C)CC[C@H]12 | 23.2 µM |
| C/C1=C\C[C@]2(C)CC=C(C(C)(C)O)[C@H]2CC/C(C)=C/CC1 [PALOMINOL] | 31.2 µM |
| CC1=CC[C@@H](O)[C@]2(C)CC[C@@H]3C(=C(C)C)C(=O)C[C@@]3(C)C[C@@H]12 | 59.6 µM |
| CC(=O)OC/C1=C\C[C@]2(C)CC(=O)C(=C(C)C)[C@H]2CC[C@]2(C)O[C@H]2CC1 | 30.6 µM |
| C/C1=C/C[C@]2(C)C(=O)C=C(C(C)C)[C@H]2C/C=C(\C)[C@H](OO)CC1 (relative stereo) | 9.4 µM |
| CC(=O)O[C@H]1C/C(C)=C/C[C@]2(C)CC(=O)C(=C(C)C)[C@H]2CC[C@]2(C)O[C@@H]12 | 33.3 µM |
| C=C1CCC(=O)[C@@H](C)CC[C@@H]2C(=C(C)C)C(=O)C[C@@]2(C)C[C@@H]1OC(C)=O | 50 µM |
| CC(C)=C1C(=O)C[C@@]2(C)C/C=C(\C)CCC(=O)[C@H](C)CC[C@H]12 | 13.2 µM |
| C/C1=C/C[C@]2(C)CC(=O)C(C(C)C)[C@H]2C/C=C(\C)[C@H](OO)CC1 (relative stereo) | 40.9 µM |
| C=C1CC/C=C(\C)CC[C@@H]2C(=C(C)C)C(=O)C[C@@]2(C)C[C@@H]1O | 36.4 µM |
| C=C1CC[C@@H]2O[C@@]2(C)CC[C@@H]2C(=C(C)C)C(=O)C[C@@]2(C)C[C@@H]1OC(C)=O | 36.1 µM |
| CC(C)=C1C(=O)C[C@@]2(C)C/C=C(\C)CC[C@@H](OO)/C(C)=C/C[C@H]12 (relative stereo) | 36.4 µM |
| C/C1=C/C[C@]2(C)C(=O)C=C(C(C)C)[C@H]2CC[C@@]2(C)O[C@@H]2CC1 | ≥ 100 µM |

Tested on: Mycobacterium tuberculosis
Assay: Antimycobacterial activity against Mycobacterium tuberculosis at 6.25 ug/ml by Alamar blue assay
Type: functional
Summary of the method: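 Single-concentration screen at 6.25 µg/mL against *M. tuberculosis* growth, read out as percent inhibition.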

| SMILES | inhibition at 6.25 µg/mL |
| --- | --- |
| CC(C)=C1C(=O)C[C@@]2(C)C/C=C(\C)CC/C=C(\C)CC[C@H]12 [DOLABELLANE] | ≤ 50% |
| C=C1CC/C=C(\C)CC[C@@H]2C(=C(C)C)C(=O)C[C@@]2(C)C[C@@H]1OC(C)=O (relative stereo) | ≤ 50% |
| CC(C)=C1C(=O)C[C@@]2(C)C/C=C(\C)CC[C@@H]3O[C@@]3(C)CC[C@H]12 | ≤ 50% |
| C/C1=C\C[C@]2(C)CC=C(C(C)(C)O)[C@H]2CC/C(C)=C/CC1 [PALOMINOL] | ≤ 50% |
| CC1=CC[C@@H](O)[C@]2(C)CC[C@@H]3C(=C(C)C)C(=O)C[C@@]3(C)C[C@@H]12 | ≤ 50% |
| C/C1=C/C[C@]2(C)C(=O)C=C(C(C)C)[C@H]2C/C=C(\C)[C@H](OO)CC1 (relative stereo) | ≤ 50% |
| CC(C)=C1C(=O)C[C@@]2(C)C/C=C(\C)CCC(=O)[C@H](C)CC[C@H]12 | ≤ 50% |
| C=C1CC[C@@H](O)[C@]2(C)CC[C@@H]3C(=C(C)C)C(=O)C[C@@]3(C)C[C@@H]12 | ≤ 50% |
| CC(C)=C1C(=O)C[C@@]2(C)C/C=C(\C)CC[C@@H](OO)/C(C)=C/C[C@H]12 (relative stereo) | ≤ 50% |
| C/C1=C/C[C@]2(C)C(=O)C=C(C(C)C)[C@H]2CC[C@@]2(C)O[C@@H]2CC1 | ≤ 50% |

Tested on: MCF7
Assay: Antiproliferative activity against human MCF7 cells after 48 hrs by SRB assay
Type: functional, cell-based
Summary of the method: (§1)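 NCI one-dose primary prescreen in a three-line panel (MCF-7 breast, NCI-H460 non-small cell lung, SF-268 CNS). Cytotoxicity was judged against untreated control cells. Antiproliferative activity in this prescreen is required before testing in the 60-cell-line panel.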

| SMILES | Activity |
| --- | --- |
| CC(C)=C1C(=O)C[C@@]2(C)C[C@H]3O[C@]3(C)CC[C@@H]3O[C@@]3(C)CC[C@H]12 | inactive |
| CC(C)=C1C(=O)C[C@@]2(C)C/C=C(\C)CC/C=C(\C)CC[C@H]12 [DOLABELLANE] | inactive |
| CC(C)=C1C(=O)C[C@@]2(C)C/C=C(\C)CC[C@@H]3O[C@@]3(C)CC[C@H]12 | inactive |
| CC(C)=C1C(=O)C[C@@]2(C)C/C=C(\C)CCC(=O)[C@H](C)CC[C@H]12 | inactive |

Tested on: NCI-H460
Assay: Antiproliferative activity against human NCI-H460 cells after 48 hrs by SRB assay
Type: functional, cell-based
Summary of the method: as §1

| SMILES | Activity |
| --- | --- |
| CC(C)=C1C(=O)C[C@@]2(C)C[C@H]3O[C@]3(C)CC[C@@H]3O[C@@]3(C)CC[C@H]12 | inactive |
| CC(C)=C1C(=O)C[C@@]2(C)C/C=C(\C)CC/C=C(\C)CC[C@H]12 [DOLABELLANE] | inactive |
| CC(C)=C1C(=O)C[C@@]2(C)C/C=C(\C)CC[C@@H]3O[C@@]3(C)CC[C@H]12 | inactive |
| CC(C)=C1C(=O)C[C@@]2(C)C/C=C(\C)CCC(=O)[C@H](C)CC[C@H]12 | inactive |

Tested on: SF-268
Assay: Antiproliferative activity against human SF268 cells after 48 hrs by SRB assay
Type: functional, cell-based
Summary of the method: as §1

| SMILES | Activity |
| --- | --- |
| CC(C)=C1C(=O)C[C@@]2(C)C[C@H]3O[C@]3(C)CC[C@@H]3O[C@@]3(C)CC[C@H]12 | inactive |
| CC(C)=C1C(=O)C[C@@]2(C)C/C=C(\C)CCC(=O)[C@H](C)CC[C@H]12 | inactive |

Tested on: Hepatitis B virus
Assay: Antiviral activity against HBV in human HepG2(2.2.15) cells at 30 mM
Type: functional, organism-based

| SMILES | Activity |
| --- | --- |
| CC(C)=C1C(=O)C[C@@]2(C)C/C=C(\C)CC/C=C(\C)CC[C@H]12 [DOLABELLANE] | inactive |
| C/C1=C\C[C@]2(C)CC=C(C(C)(C)O)[C@H]2CC/C(C)=C/CC1 [PALOMINOL] | inactive |
| C/C1=C/C[C@]2(C)C(=O)C=C(C(C)C)[C@H]2C/C=C(\C)[C@H](OO)CC1 (relative stereo) | inactive |
| CC(C)=C1C(=O)C[C@@]2(C)C/C=C(\C)CCC(=O)[C@H](C)CC[C@H]12 | inactive |
| CC(C)=C1C(=O)C[C@@]2(C)C/C=C(\C)CC[C@@H](OO)/C(C)=C/C[C@H]12 (relative stereo) | inactive |

From ChEMBL document CHEMBL1158572, “Dolabellane-type diterpenoids with antiprotozoan activity from a southwestern Caribbean gorgonian octocoral of the genus Eunicea” (J Nat Prod, 2010)
